According to publication PMC2788160 (Nutrition Research and Practice, 2009):
Each block holds one compound with its values, some of them ahead of it.

Columns and labels:
Caco-2 cell monolayer = assay: Apical-to-basolateral uptake in Caco-2 differentiated monolayer; type: in vitro ADME, human; conditions: for Absorption percent: Caco-2 cells over 1 hour; for Conc. of aloin in basolateral side / Conc. of aloe-emodin in basolateral side: 1 hr, 37℃
Outline: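 Caco-2 (passages 26-48; high-glucose DMEM, 10% FBS, 1% nonessential amino acids) on Transwell inserts at 5×10^4 cells/cm2, 18-24 days; TEER >550 Ω·cm2. Apical compound at 5, 10, 50 µM final (DMSO, diluted in HBSS, pH 6.0); basolateral HBSS pH 7.4; 1 hr, 37℃. C18 HPLC with/without sulfatase H-5 (45 min, 37℃) gives parent and conjugates; % absorption = basolateral×100/apical concentration.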

[1] = system: everted gut sac (rat small intestine); assay: Everted gut sac model uptake into serosal side; type: in vitro ADME; conditions: 10 µM, 1 hr; Fig. 2
Outline: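 Rats fasted overnight; small intestine flushed with 0.9% NaCl, everted in warm oxygenated TC 199 medium, filled, cut into ~2.5 cm sacs from upper/mid-jejunum (12-15 per experiment). Sacs incubated 1 hr, 37℃ in 6 ml oxygenated medium with 10 µM compound; serosal fluid collected, volume from sac weights. HPLC with/without sulfatase (difference = conjugates); uptake per mg tissue protein (modified Lowry, BSA standard).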

Absorption percent (Caco-2 cell monolayer; 5 μM): 7.61%
Absorption percent (Caco-2 cell monolayer; 10 μM): 13.64%
Absorption percent (Caco-2 cell monolayer; 50 μM): 8.14%
SMILES: CC(=O)Cc1cc(=O)c2c(C)cc(O)c([C@@H]3O[C@H](CO)[C@@H](O)[C@H](O)[C@H]3O)c2o1 [aloesin]
% absorption in everted gut sac compared to Caco-2 monolayer [1]: more aloesin were shown to be absorbed in the gut sac compared to the Caco-2 monolayer

Conc. of aloin in basolateral side (Caco-2 cell monolayer; 5 μM apical treatment): 0.11 nmol/cm^2 culture area
Conc. of aloin in basolateral side (Caco-2 cell monolayer; 10 μM apical treatment): 0.42 nmol/cm^2 culture area
Conc. of aloin in basolateral side (Caco-2 cell monolayer; 50 μM apical treatment): 1.99 nmol/cm^2 culture area
SMILES: O=C1c2c(O)cccc2C([C@@H]2O[C@H](CO)[C@@H](O)[C@H](O)[C@H]2O)c2cc(CO)cc(O)c21 (stereo partly shown) [aloin]

Conc. of aloe-emodin in basolateral side (Caco-2 cell monolayer; 5 μM apical treatment): 0.13 nmol/cm^2 culture area
Conc. of aloe-emodin in basolateral side (Caco-2 cell monolayer; 10 μM apical treatment): 0.86 nmol/cm^2 culture area
Conc. of aloe-emodin in basolateral side (Caco-2 cell monolayer; 50 μM apical treatment): 2.51 nmol/cm^2 culture area
SMILES: O=C1c2cccc(O)c2C(=O)c2c(O)cc(CO)cc21 [aloe-emodin]
